ChEMBL document CHEMBL2331228, “Synthesis and insight into the structure-activity relationships of chalcones as antimalarial agents” (J Med Chem, 2013)
≈ marks a conversion by molar mass, not a printed value.

Assays:
Plasmodium falciparum [1] = assay: Antimalarial activity against schizont stage of chloroquine-sensitive Plasmodium falciparum 3D7 after more than 40 hrs by Giemsa staining-based light microscopic analysis; assay type: functional; details: 3D7, 40 h
Procedure, shortened: (§1)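 Ring stages (5% D-sorbitol synchronized) of 3D7 were grown in RPMI with 10% FBS, gentamycin and Fungizone at 37 °C under CO2. They were exposed in duplicate to compound (DMSO stock, 5 mg/mL) at 2, 10 and 50 μg/mL, with 3% cell suspension and 1% parasitized cells, for >40 h. Giemsa-stained thin smears were counted for schizonts. MIC is the lowest concentration giving 100% inhibition of schizont maturation.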

Plasmodium falciparum [2] = assay: Antimalarial activity against schizont stage of chloroquine-sensitive Plasmodium falciparum 3D7 assessed as reduction in parasitemia at 50 ug/ml after more than 40 hrs by Giemsa staining-based light microscopy; assay type: functional; parameters: scale not given: the % may be the effect or the level left; procedure, shortened: as §1

Row | Compound | MIC (Plasmodium falciparum [1]) [µM] | Activity (Plasmodium falciparum [2]) [%]
1 | CC(C)=CCCC1(C)C=Cc2c(ccc(C(=O)/C=C/c3cccc([N+](=O)[O-])c3)c2O)O1 (stereo unspecified) | 4.77 (≈ 2 µg/mL) | –
2 | CC(C)=CCCC1(C)C=Cc2c(ccc(C(=O)/C=C/c3cc4ccccc4nc3Cl)c2O)O1 (stereo unspecified) | 109 (≈ 50.1 µg/mL) | –
3 | CC1(C)C=Cc2c(ccc(C(=O)CCc3ccc(O)cc3)c2O)O1 | 30.9 (≈ 10 µg/mL) | –
4 | CC(C)=CCCC1(C)C=Cc2c(ccc(C(=O)/C=C/c3cccnc3)c2OCCN2CCCCC2)O1 (stereo unspecified) | 4.11 (≈ 2 µg/mL) | –
5 | COc1ccc(C(=O)c2cc3cc(/C=C/C(=O)c4ccc5c(c4O)C=CC(C)(CCC=C(C)C)O5)ccc3o2)cc1 (stereo unspecified) | > 91.2 | <100
6 | CC(C)CCCC1(C)CCc2c(ccc(C(=O)/C=C/c3cccnc3)c2O)O1 (stereo unspecified) | 5.27 (≈ 2 µg/mL) | –
7 | CC1(C)C=Cc2c(ccc(C(=O)/C=C/c3ccc(F)c(F)c3)c2O)O1 | 146 (≈ 50 µg/mL) | –
8 | COc1ccc(/C=C/C(=O)c2ccc3c(c2O)C=CC(C)(CCC=C(C)C)O3)cc1 (stereo unspecified) | > 124 | <100
9 | CC(C)=CCCC1(C)C=Cc2c(ccc(C(=O)/C=C/c3cnc4ccccc4c3)c2O)O1 (stereo unspecified) | 23.5 (≈ 10 µg/mL) | –
10 | CC(C)=CCCC1(C)C=Cc2ccc(O)c(C(=O)CCc3cc(C=O)ccc3O)c2O1 (stereo unspecified) | 9.12 (≈ 3.84 µg/mL) | –
11 | COc1ccc(/C=C/C(=O)c2ccc3c(c2O)C=CC(C)(C)O3)cc1 | > 149 | <100
12 | COc1ccc(/C=C/C(=O)c2ccc3c(c2O)C=CC(C)(CCC=C(C)C)O3)cc1OC (stereo unspecified) | 115 (≈ 50.1 µg/mL) | –
13 | CC1(C)C=Cc2c(ccc(C(=O)/C=C/c3ccc(Br)cc3)c2O)O1 | 130 (≈ 50.2 µg/mL) | –
14 | CCOc1ccc(/C=C/C(=O)c2ccc3c(c2O)C=CC(C)(C)O3)cc1 | > 143 | <100
15 | CC1(C)CCc2cc(C(=O)/C=C/c3cccnc3)c(O)cc2O1 | 32.4 (≈ 10 µg/mL) | –
16 | CC(C)=CCCC1(C)C=Cc2c(ccc(C(=O)/C=C/c3ccc(F)cc3)c2O)O1 (stereo unspecified) | 128 (≈ 50.1 µg/mL) | –
17 | COc1ccc(/C=C/C(=O)c2cc(CC=C(C)C)c(O)cc2O)cc1O | 28.2 (≈ 10 µg/mL) | –
18 | CC1(C)C=Cc2c(ccc(C(=O)/C=C/c3cnc4ccccc4c3)c2O)O1 | > 140 | <100
19 | CC1(C)C=Cc2c(ccc(C(=O)/C=C/c3cc4ccccc4nc3Cl)c2O)O1 | 128 (≈ 50.1 µg/mL) | –
20 | COc1ccc(CCC(=O)c2ccc3c(c2O)C=CC(C)(C)O3)cc1 | > 148 | <100
21 | CC(C)=CCCC1(C)C=Cc2c(ccc(C(=O)/C=C/c3ccc(O)cc3)c2O)O1 (stereo unspecified) [LESPEOL] | 25.6 (≈ 10 µg/mL) | –
22 | COc1cc(/C=C/C(=O)c2ccc3c(c2O)C=CC(C)(CCC=C(C)C)O3)cc(OC)c1OC (stereo unspecified) | 21.6 (≈ 10 µg/mL) | –
23 | CC(C)=CCCC1(C)C=Cc2c(ccc(C(=O)/C=C/c3cc4cc(C)ccc4nc3Cl)c2O)O1 (stereo unspecified) | 106 (≈ 50.1 µg/mL) | –
24 | COc1cc(/C=C/C(=O)c2cc(CC=C(C)C)c(O)cc2O)ccc1O | 28.2 (≈ 10 µg/mL) | –
25 | CC(C)=CCCC1(C)C=Cc2c(ccc(C(=O)/C=C/c3ccc(OCCN4CCCCC4)cc3)c2OCCN2CCCCC2)O1 (stereo unspecified) | 3.26 (≈ 2 µg/mL) | –

Row | Compound | MIC (Plasmodium falciparum [1]) [µM] | Activity (Plasmodium falciparum [2]) [%]
26 | CC(C)=CCCC1(C)C=Cc2c(ccc(C(=O)/C=C/c3ccc(Cl)cc3)c2O)O1 (stereo unspecified) | > 123 | <100
27 | CC(C)=CCCC1(C)C=Cc2c(ccc(/C=C/C(=O)c3ccc(C)c(C)c3)c2O)O1 (stereo unspecified) | 24.9 (≈ 10 µg/mL) | –
28 | COc1ccc(/C=C/C(=O)c2ccc3c(c2O)CCC(C)(CCCC(C)C)O3)cc1 (stereo unspecified) | 123 (≈ 50.1 µg/mL) | –
29 | COCOc1ccc(/C=C/C(=O)c2c(O)c3c(c4c2OC(C)(CCC=C(C)C)C=C4)OC(C)(CCC=C(C)C)C=C3)cc1C(OC)OC (stereo unspecified) | 15.2 (≈ 10 µg/mL) | –
30 | CCOc1ccc(/C=C/C(=O)c2cc(CC=C(C)C)c(O)cc2O)cc1 | 28.4 (≈ 10 µg/mL) | –
31 | CC1(C)C=Cc2c(ccc(C(=O)CCc3ccc(O)c(O)c3)c2O)O1 | 29.4 (≈ 10 µg/mL) | –
32 | CC1(C)C=Cc2c(ccc(C(=O)/C=C/c3ccc([N+](=O)[O-])cc3)c2O)O1 | > 142 | <100
33 | CC(C)=CCCC1(C)C=Cc2c(ccc(C(=O)CCc3cc(C=O)ccc3O)c2O)O1 (stereo unspecified) | 10.3 (≈ 4.33 µg/mL) | –
34 | CC(=O)Oc1ccc(/C=C/C(=O)c2ccc3c(c2O)C=CC(C)(C)O3)cc1 | 27.5 (≈ 10 µg/mL) | –
35 | CCOc1cc(F)ccc1/C=C/C(=O)c1ccc2c(c1O)C=CC(C)(C)O2 | 136 (≈ 50.1 µg/mL) | –
36 | COc1cc(OC)c(OC)cc1/C=C/C(=O)c1cc(CC=C(C)C)c(O)cc1O | 25.1 (≈ 10 µg/mL) | –
37 | COc1ccc(/C=C/C(=O)c2cc(CC=C(C)C)c(O)cc2O)cc1OC | 27.2 (≈ 10 µg/mL) | –
38 | COc1ccccc1/C=C/C(=O)c1ccc2c(c1O)C=CC(C)(C)O2 | > 149 | <100
39 | CC(C)=CCCC1(C)C=Cc2c(ccc(C(=O)/C=C/c3ccc(N(C)C)cc3)c2O)O1 (stereo unspecified) | > 120 | <100
40 | COc1cc(OC)c(OC)cc1/C=C/C(=O)c1ccc2c(c1O)C=CC(C)(C)O2 | 25.2 (≈ 10 µg/mL) | –
41 | CC1(C)C=Cc2c(ccc(C(=O)/C=C/c3ccccn3)c2O)O1 | 32.6 (≈ 10 µg/mL) | –
42 | CC1(C)C=Cc2c(ccc(C(=O)/C=C/c3ccc(F)cc3)c2O)O1 | 154 (≈ 50.1 µg/mL) | –
43 | CC(C)CCCC1(C)CCc2c(ccc(C(=O)/C=C/c3ccc(O)cc3)c2O)O1 (stereo unspecified) | 127 (≈ 50.1 µg/mL) | –
44 | CC1(C)C=Cc2c(ccc(C(=O)/C=C/c3ccc(Cl)cc3Cl)c2O)O1 | 5.34 (≈ 2 µg/mL) | –
45 | CC1(C)C=Cc2c(ccc(C(=O)/C=C/c3ccc(OCCN4CCCCC4)cc3)c2OCCN2CCCCC2)O1 | 3.67 (≈ 2 µg/mL) | –
46 | CC(C)=CCCC1(C)C=Cc2c(ccc(C(=O)/C=C/c3ccccn3)c2O)O1 (stereo unspecified) | 26.7 (≈ 10 µg/mL) | –
47 | CC1(C)C=Cc2c(ccc(C(=O)/C=C/c3ccc(C#N)cc3)c2O)O1 | > 151 | <100
48 | COc1ccccc1/C=C/C(=O)c1ccc2c(c1O)C=CC(C)(CCC=C(C)C)O2 (stereo unspecified) | 124 (≈ 50.1 µg/mL) | –
49 | CC(C)=CCc1cc(C(=O)/C=C/c2ccc(Cl)cc2)c(O)cc1O | 146 (≈ 50.1 µg/mL) | –
50 | CC(C)=CCCC1(C)C=Cc2c(ccc(C(=O)/C=C/c3cc(Cl)cc(Cl)c3)c2O)O1 (stereo unspecified) | 113 (≈ 50.2 µg/mL) | –

Row | Compound | MIC (Plasmodium falciparum [1]) [µM] | Activity (Plasmodium falciparum [2]) [%]
51 | CC(C)=CCCC1(C)C=Cc2c(ccc(C(=O)/C=C/c3ccc(C#N)cc3)c2O)O1 (stereo unspecified) | 5.01 (≈ 2 µg/mL) | –
52 | COCOc1ccc(/C=C/C(=O)c2cc(CC=C(C)C)c(O)cc2O)cc1 | 27.2 (≈ 10 µg/mL) | –
53 | COCOc1ccc(/C=C/C(=O)c2ccc3c(c2O)C=CC(C)(CCC=C(C)C)O3)cc1C=O (stereo unspecified) | 21.6 (≈ 10 µg/mL) | –
54 | CC(C)=CCCC1(C)C=Cc2c(ccc(C(=O)/C=C/c3cccnc3)c2O)O1 (stereo unspecified) | 5.33 (≈ 2 µg/mL) | –
55 | CC1(C)C=Cc2c(ccc(C(=O)/C=C/c3cc(C=O)ccc3O)c2O)O1 | 28.6 (≈ 10 µg/mL) | –
56 | COc1ccc(CCC(=O)c2ccc3c(c2O)C=CC(C)(C)O3)cc1OC | > 136 | <100
57 | CC1(C)C=Cc2c(ccc(C(=O)/C=C/c3ccc(F)cc3F)c2O)O1 | > 146 | <100
58 | CC(C)=CCCC1(C)C=Cc2c(ccc(C(=O)/C=C/c3ccc(Br)cc3)c2O)O1 (stereo unspecified) | > 111 | <100
59 | CC1(C)CCc2c(ccc(C(=O)/C=C/c3cccnc3)c2O)O1 | 32.4 (≈ 10 µg/mL) | –
60 | COc1ccccc1/C=C/C(=O)c1cc(CC=C(C)C)c(O)cc1O | 29.6 (≈ 10 µg/mL) | –
61 | CCOc1cc(/C=C/C(=O)c2ccc3c(c2O)C=CC(C)(C)O3)ccc1F | > 136 | <100
62 | CC1(C)C=Cc2c(ccc(C(=O)/C=C/c3ccc(O)cc3)c2O)O1 | 155 (≈ 50.1 µg/mL) | –
63 | COc1ccc(/C=C/C(=O)c2cc(CC=C(C)C)c(O)cc2O)cc1 | 28.6 (≈ 9.67 µg/mL) | –
64 | CC(C)=CCc1cc(C(=O)/C=C/c2ccc(N(C)C)cc2)c(O)cc1O | 142 (≈ 50.1 µg/mL) | –
65 | CC(C)=CCCC1(C)C=Cc2c(ccc(C(=O)/C=C/c3ccc(Cl)cc3Cl)c2O)O1 (stereo unspecified) | > 113 | <100
66 | CC1(C)C=Cc2c(ccc(C(=O)/C=C/c3ccc(Cl)cc3)c2O)O1 | 147 (≈ 50.1 µg/mL) | –
67 | CC1(C)C=Cc2c(ccc(C(=O)/C=C/c3cccnc3)c2O)O1 | 32.6 (≈ 10 µg/mL) | –
68 | CC(C)=CCCC1(C)C=Cc2c(ccc(C(=O)/C=C/c3ccc4oc(C(=O)c5ccccc5)cc4c3)c2O)O1 (stereo unspecified) | 19.3 (≈ 10 µg/mL) | –
69 | COc1ccc(/C=C/C(=O)c2ccc(O)c(CC=C(C)C)c2O)cc1O | 28.2 (≈ 10 µg/mL) | –
70 | Cc1ccc2nc(Cl)c(/C=C/C(=O)c3ccc4c(c3O)C=CC(C)(C)O4)cc2c1 | 123 (≈ 50.1 µg/mL) | –
71 | CC(C)=CCCC1(C)C=Cc2c(ccc(/C=C/C(=O)c3cccc(C)c3)c2O)O1 (stereo unspecified) | 25.8 (≈ 10 µg/mL) | –
72 | COc1ccc(/C=C/C(=O)c2ccc3c(c2O)C=CC(C)(C)O3)cc1OC | 137 (≈ 50.1 µg/mL) | –
73 | CC(C)=CCCC1(C)C=Cc2c(ccc(C(=O)/C=C/c3ccc(F)c(F)c3)c2O)O1 (stereo unspecified) | 22.6 (≈ 9.28 µg/mL) | –
74 | CCOc1ccc(/C=C/C(=O)c2ccc3c(c2O)C=CC(C)(CCC=C(C)C)O3)cc1 (stereo unspecified) | 120 (≈ 50.1 µg/mL) | –
75 | CC(C)=CCCC1(C)C=Cc2c(ccc(C(=O)/C=C/c3ccc([N+](=O)[O-])cc3)c2O)O1 (stereo unspecified) | 119 (≈ 50.1 µg/mL) | –
